Data published in ChEMBL document CHEMBL2069274, “Novel 3-nitro-1H-1,2,4-triazole-based amides and sulfonamides as potential antitrypanosomal agents” (J Med Chem, 2012).

Assays:
[1] = system: Leishmania donovani; assay: Antileishmanial activity against Leishmania donovani MHOM-ET67/L82 amastigotes; assay type: functional, organism-based
Summary of the method: (§1)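 96-well format screens: bloodstream-form T. b. rhodesiense trypomastigotes, T. cruzi amastigotes within infected L6 rat skeletal myoblasts, axenically grown L. donovani amastigotes, and uninfected L6 cells for cytotoxicity. IC50 (μM) obtained by linear regression from sigmoidal dose–inhibition curves.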

[2] = Selectivity index, ratio of IC50 for rat L6 cells to IC50 for Trypanosoma cruzi Tulahuen C4 amastigotes
[3] = system: Trypanosoma cruzi; assay: Ratio of benznidazole IC50 to compound IC50 for Trypanosoma cruzi Tulahuen C4 amastigotes; assay type: functional
[4] = system: Trypanosoma cruzi; assay: Antitrypanosomal activity against Trypanosoma cruzi Tulahuen C4 amastigotes; assay type: functional, organism-based; summary of the method: as §1
[5] = system: L6; assay: Cytotoxicity against rat L6 cells; assay type: cell-based; summary of the method: as §1
[6] = system: Trypanosoma brucei rhodesiense; assay: Antitrypanosomal activity against Trypanosoma brucei rhodesiense STIB 900 trypomastigotes; assay type: functional, organism-based; summary of the method: as §1
[7] = system: Trypanosoma brucei brucei; assay: Antitrypanosomal activity against bloodstream form of Trypanosoma brucei brucei Lister 427 clone 221a; assay type: functional, organism-based
Summary of the method: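 Bloodstream-form parasites seeded at 1 × 10^3 per ml in growth medium with a range of compound concentrations; where required, TbNTR expression induced with tetracycline (1 μg/mL). Incubation 3 days at 37 °C, then Alamar blue added for a further 16 h. Cell density read and IC50 determined.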

[8] = Selectivity index, ratio of IC50 for rat L6 cells to IC50 for Trypanosoma brucei rhodesiense STIB900 trypomastigotes

| SMILES | IC50 [1] | IC50 [4] | IC50 [6] | selectivity ratio [2] | Ratio IC50 [3] | IC50 [5] | IC50 [7] | selectivity ratio [8] |
| --- | --- | --- | --- | --- | --- | --- | --- | --- |
| O=[N+]([O-])c1ncn(CCNS(=O)(=O)c2cc(C(F)(F)F)cc(C(F)(F)F)c2)n1 | 33.3 µM | 1.68 µM | 36.7 µM | 66.2 | 0.9 | 111 µM | 7.9 µM | 3 |
| COc1cc([C@@H]2c3cc4c(cc3[C@H](O)[C@H]3COC(=O)[C@H]23)OCO4)cc(OC)c1OC [PODOFILOX] |  |  |  |  |  | 0.022 µM |  |  |
| O=[N+]([O-])c1ncn(CCCNS(=O)(=O)c2cc(C(F)(F)F)ccc2C(F)(F)F)n1 | 46.1 µM | 0.644 µM | 10.3 µM | 178 | 2.4 | 115 µM | > 10 µM |  |
| O=[N+]([O-])c1ncn(CCCNS(=O)(=O)c2cc(C(F)(F)F)cc(C(F)(F)F)c2)n1 | 20.7 µM | 0.322 µM | 11.3 µM | 338 | 4.9 | 109 µM | 6.6 µM | 9.6 |
| O=C(NCCCn1cnc([N+](=O)[O-])n1)c1ccc(C(F)(F)F)nc1 | 96.5 µM | 3.46 µM | 3.55 µM | > 84 | 0.5 | > 291 µM | 7.9 µM |  |
| O=C(NCCCn1cnc([N+](=O)[O-])n1)c1cccc(C(F)(F)F)c1 | 37.3 µM | 0.353 µM | 3.76 µM | > 826 | 4.4 | > 292 µM | > 10 µM |  |
| O=[N+]([O-])c1ncn(CCCNS(=O)(=O)c2cccc3cccnc23)n1 | 32.9 µM | 0.4 µM | 6.52 µM | 519 | 3.9 | 208 µM | > 10 µM |  |
| O=C(NCCCn1cnc([N+](=O)[O-])n1)c1cnc2ccccc2n1 | 62.7 µM | 0.807 µM | 34.9 µM | > 379 | 1.9 | > 306 µM | > 10 µM |  |

The next lines start with results.

| IC50 [1] | IC50 [4] | IC50 [6] | SMILES | selectivity ratio [2] | Ratio IC50 [3] | IC50 [5] | IC50 [7] | selectivity ratio [8] |
| --- | --- | --- | --- | --- | --- | --- | --- | --- |
| 36 µM | 3.71 µM | 46.6 µM | O=C(NCCCn1ccnc1[N+](=O)[O-])c1ccc(OC(F)(F)F)cc1 | 74 | 0.4 | 274 µM |  |  |
| 7.79 µM | 0.71 µM | 0.354 µM | O=[N+]([O-])c1ncn(CCCCNS(=O)(=O)c2ccc(C(F)(F)F)cc2)n1 | 120 | 2.2 | 84.9 µM |  | 240 |
| > 332 µM | 83.4 µM | 35.9 µM | Cn1ccnc1S(=O)(=O)NCCn1cnc([N+](=O)[O-])n1 | > 4 | 0 | > 332 µM |  | > 9.3 |
| 79.4 µM | 2.24 µM | 6.49 µM | O=[N+]([O-])c1ncn(CCCNS(=O)(=O)Cc2ccccc2)n1 | > 138 | 0.7 | > 308 µM |  | > 47.4 |
| 113 µM | 6.46 µM | 8.39 µM | O=[N+]([O-])c1ncn(CCNS(=O)(=O)Cc2ccccc2)n1 | > 48 | 0.2 | > 322 µM |  | > 38.3 |
| 223 µM | 20.6 µM | 21.9 µM | Cn1ccnc1S(=O)(=O)NCCCn1cnc([N+](=O)[O-])n1 | > 15 | 0.1 | > 318 µM |  | > 14.5 |
| 29.2 µM | 0.73 µM | 1.99 µM | O=C(NCCn1cnc([N+](=O)[O-])n1)c1ccc(OC(F)(F)F)cc1 | > 357 | 2.1 | > 261 µM |  | > 131 |
| 13.8 µM | 6.05 µM | 21.4 µM | O=C(NCCCn1ccnc1[N+](=O)[O-])c1ccc(C(F)(F)F)cc1 | 29 | 0.3 | 177 µM |  |  |
